Values after ≈ are worked out from the molar mass of the structure shown. Active and inactive are the calls of the source. No cut-off for these calls is given here.
Tests used:
Format in all cases: functional
Candida albicans [1] = assay: Antifungal activity against Candida albicans SC5314 after 48 hrs by broth microdilution method; details: SC5314, 48 h
Method in brief: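 C. albicans SC5314 grown overnight, then set at (2−5) × 10^3 cells/mL in RPMI 1640. Compounds added at final 2 to 128 μg/mL, 35 °C for 48 h, following CLSI M27A3. OD600 read on a plate reader. MIC taken as the concentration giving 80% growth reduction.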

Candida albicans [2] = assay: Fungicidal activity against Candida albicans SC5314 at 16 ug/ml up to 12 hrs by YPD-based colony counting method
Method in brief: (§1)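 Overnight SC5314 cells washed and resuspended at 1 × 10^6 cells/mL in MOPS-buffered RPMI 1640. Compound added at final 8, 16 and 32 μg/mL, shaken at 30 °C. Aliquots taken at 0, 0.5, 1, 2, 3, 4, 5, 6, 7, 8 and 12 h, washed, diluted and plated on YPD agar for viable colony counts. Means ± SD.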

Candida albicans [3] = assay: Fungicidal activity against Candida albicans SC5314 at 32 ug/ml up to 2 hrs by YPD-based colony counting method; method in brief: as §1
Candida albicans [4] = assay: Induction of disruption of plasma membrane integrity in Candida albicans assessed as increase in fluorescence intensity after 3 hrs by propidium iodide-staining based FACS analysis
Method in brief: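 Log-phase C. albicans harvested and suspended in RPMI 1640, then treated 3 h at 30 °C (amphotericin B 8 μg/mL as positive control). Stained with 5 μM propidium iodide for 30 min at room temperature. Cell fluorescence measured by flow cytometry.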

Candida albicans [5] = assay: Induction of disruption of plasma membrane integrity in Candida albicans assessed as decrease in fluorescence intensity after 3 hrs by DPH-staining based spectrofluorophotometric analysis
Method in brief: (§2)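 Cells at 1 × 10^6/mL in YPD treated 3 h (0, 4, 8, 16, 32 μg/mL; amphotericin B 8 μg/mL as positive control). Fixed in 0.37% formaldehyde 30 min, washed in PBS, freeze-thawed in liquid nitrogen. Stained with 1 μM DPH 45 min at 30 °C, washed. Fluorescence read at ex 350/em 450 nm and expressed as relative fluorescence. Means ± SD.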

Candida albicans [6] = assay: Induction of disruption of plasma membrane integrity in Candida albicans assessed as decrease in fluorescence intensity at 8 ug/ml after 3 hrs by DPH-staining based spectrofluorophotometric analysis; method in brief: as §2

Row | Compound | MIC80 (Candida albicans [1]) | further results
1 | COc1c(O)c(-c2ccccc2)cc(O)c1-c1ccc(O)cc1 | 16 µg/mL (≈ 51.9 µM) | –
2 | COC1=C(c2ccccc2)C(=O)c2oc3ccccc3c2C1=O | > 128 µg/mL | –
3 | COC1=C(c2ccccc2)C(=O)C2=C(C1=O)c1ccccc1CO2 [BETULINAN B] | > 128 µg/mL | –
4 | COC1(OC)C2C(=O)C=C(c3ccccc3)C1(O)Oc1ccc(O)cc12 (stereo not drawn) | > 128 µg/mL | –
5 | COc1c(O)c(-c2ccccc2)cc(O)c1-c1ccccc1 | > 128 µg/mL | –
6 | Oc1cc(-c2ccccc2)c(O)c2c1-c1ccccc1CO2 | > 128 µg/mL | –
7 | C[C@@H]1[C@H](O)[C@@H](C)/C=C/C=C/C=C/C=C/C=C/C=C/C=C/[C@H](O[C@@H]2O[C@H](C)[C@@H](O)[C@H](N)[C@@H]2O)C[C@@H]2O[C@](O)(C[C@@H](O)C[C@@H](O)[C@H](O)CC[C@@H](O)C[C@@H](O)CC(=O)O[C@H]1C)C[C@H](O)[C@H]2C(=O)O | – | Activity (Candida albicans [6]): Active
8 | O=C1C=C(c2ccccc2)C(=O)C2=C1c1ccccc1CO2 | > 128 µg/mL | –
9 | COC1=C(c2ccc(O)cc2)C(=O)C=C(c2ccccc2)C1=O | 8 µg/mL (≈ 26.1 µM) | –

Further lines, with some results ahead:

Row | MIC80 (Candida albicans [1]) | Compound | further results
10 | 64 µg/mL (≈ 197 µM) | COc1c(O)c(-c2ccccc2)cc(O)c1-c1cc(O)ccc1O | –
11 | 8 µg/mL (≈ 26.1 µM) | COC1=C(c2ccccc2O)C(=O)C=C(c2ccccc2)C1=O | Activity (Candida albicans [2]): 99.8%; Activity (Candida albicans [3]): Active; Activity (Candida albicans [4]): Dose-dependent effect; Activity (Candida albicans [5]): Dose-dependent effect
12 | > 128 µg/mL | COC1=C(c2ccccc2)C(=O)C=C(c2ccccc2)C1=O [BETULINAN C] | –
13 | > 128 µg/mL | COC12Oc3ccc(O)cc3C1(O)C(=O)C=C(c1ccccc1)C2=O (stereo not drawn) | –
14 | 64 µg/mL (≈ 199 µM) | COC1=C(c2cc(O)ccc2O)C(=O)C=C(c2ccccc2)C1=O | –
